Published values from different studies.
Each line is one published result; the experiments were not run side by side.
Cell line: PC-3
Read-out: cell growth or viability

CCN(CC)CCCn1cccc1/C=N/NC(=O)Nc1cc2c(Nc3ccc(F)c(Cl)c3)ncnc2cc1OC — IC50 (MTT; 72 h): 1.18 µM
C=CS(=O)(=O)Nc1ccc(CCn2cc(C[C@@]3(O)C[C@@H]4c5cc(OCc6cc(C)cc(C)c6)c(OCc6cc(C)cc(C)c6)cc5CCN4[C@@H](C)C3)nn2)cc1 — IC50 (MTT): 1.73 µM
O=C(CN1C(=O)/C(=C/c2ccccc2Cl)SC1=S)Nc1ccccc1 — inhibition (MTT; 10 µM): 22.6%
COc1cc(-c2ccc(-c3ccc(C(=N)N)nc3)s2)cc(OC)c1OC — GI50: 3.11 µM
O=C(CN1C(=O)/C(=C/c2cccc(O)c2)SC1=S)Nc1ccccc1 — inhibition (MTT; 10 µM): 12.6%
Cc1cc(C)cc(COc2cc3c(cc2OCc2cc(C)cc(C)c2)[C@H]2C[C@](O)(Cc4cn(-c5ccccc5)nn4)C[C@H](C)N2CC3)c1 — IC50 (MTT): 0.264 µM
COc1cccc(NC(=O)CN2C(=O)/C(=C/c3ccc(F)cc3)SC2=S)c1 — inhibition (MTT; 10 µM): 13%
CN1CCN(C/C=N/NC(=O)Nc2cc3c(Nc4ccc(F)c(Cl)c4)ncnc3cc2O[C@H]2CCOC2)CC1 — IC50 (MTT; 72 h): 1.83 µM
O=C(CN1C(=O)/C(=C/c2ccc(Cl)cc2Cl)SC1=S)Nc1ccccc1 — inhibition (MTT; 10 µM): 19.2%
COc1ccc(C(=O)/C=C/c2cccc(Cl)c2)cc1S(N)(=O)=O — GI50 (SRB; 48 h): 2.2 µM
CN1CCN(CCCn2cccc2/C=N/NC(=O)Nc2cc3c(Nc4ccc(F)c(Cl)c4)ncnc3cc2O[C@H]2CCOC2)CC1 — IC50 (MTT; 72 h): 2.06 µM
O=C(Nc1ccc(Cl)cn1)C1CCCN(C(=O)c2cc(C(F)(F)F)cc(C(F)(F)F)c2)C1 (stereo not shown) — inhibition (WST-1; 100 µM): 0%
COc1c(C)cnc(COc2ccc(NC(=O)Nc3cc(F)cc(F)c3)cc2)c1C — IC50 (MTT; 72 h): 57.6 µM
COc1ccc(C(=O)/C=C/c2ccc3ccccc3c2)cc1S(N)(=O)=O — inhibition (SRB; 10 µM): 112%
CCN(CC)C/C=N/NC(=O)Nc1cc2c(Nc3ccc(F)c(Cl)c3)ncnc2cc1OC — IC50 (MTT; 72 h): 4.4 µM
O=C(c1ccccc1)c1cccc(NC(=O)C2CCCN(C(=O)c3cc(C(F)(F)F)cc(C(F)(F)F)c3)C2)c1 (stereo not shown) — inhibition (WST-1; 100 µM): 0%
COc1ccnc(COc2ccc(NC(=O)Nc3ccc(Cl)cc3)cc2)c1OC — IC50 (MTT; 72 h): > 100 µM
COc1ccccc1/C=C/C(=O)c1ccc(OC)c(S(N)(=O)=O)c1 — GI50 (SRB; 48 h): 4.8 µM
O=C(Nc1cccc(Oc2ccccc2)c1)C1CCCN(C(=O)c2cccc(-c3ccco3)c2)C1 (stereo not shown) — inhibition (WST-1; 100 µM): 0%
